Data set [1] relates to Trypanosoma brucei. The data set is described as follows: Trypanocidal activity against bloodstream form of Trypanosoma brucei 427-221a assessed as parasite killing incubated for 24 hrs by microscopic analysis. The class given is functional. A digest of the protocol: (§1)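 Bloodstream-form T. brucei 427-221a seeded at 1 × 10^4 mL^-1 or HL-60 cells at 5 × 10^4 mL^-1 in Baltz medium with 16.7% heat-inactivated bovine serum, 0.9% DMSO, 10-fold dilutions 100 μM to 100 nM; 37 °C, 5% CO2. MIC, concentration killing all cells, determined microscopically. Possible values 100 μM down to […].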

Data set [2] relates to Trypanosoma brucei. The data set is described as follows: Trypanocidal activity against bloodstream form of Trypanosoma brucei 427-221a assessed as inhibition of parasite growth incubated for 24 hrs and measured at 48 hrs following resazurin challenge by resazurin assay. In kind it is functional. Conditions: time 72 hrs. A digest of the protocol: (§2)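 Bloodstream-form T. brucei 427-221a (1 × 10^4 mL^-1) or HL-60 cells (5 × 10^4 mL^-1) in Baltz medium with 16.7% heat-inactivated bovine serum, 0.9% DMSO, 10-fold dilutions 100 μM to 100 nM; 37 °C, 5% CO2, 24 h. Resazurin then added, 48 h more; absorbance 570 nm, reference 630 nm. GI50 by linear interpolation; mean and SD of three independent experiments.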
In general terms: Resazurin is reduced to fluorescent resorufin, in cell work by metabolically active cells.

Data set [3] in a line: Cytotoxicity against human HL-60 cells assessed as cell killing incubated for 24 hrs by microscopic analysis. Conditions: read-out: MIC. The class given is toxicity, cell-based. A digest of the protocol:
as §1

Data set [4] is described as follows: Cytotoxicity against human HL-60 cells assessed as inhibition of cell growth incubated for 24 hrs and measured at 48 hrs following resazurin challenge by resazurin assay. The class given is toxicity, cell-based. The gist of the method: as §2
The nature of data set [5]: Selectivity index, ratio of MIC for cytotoxicity against human HL60 cells to MIC for Trypanocidal activity against bloodstream form of Trypanosoma brucei 427-221a. Conditions: read-out: Selectivity Index. The class given is toxicity, cell-based.
Data set [6] is described as follows: Selectivity index, ratio of GI50 for cytotoxicity against human HL60 cells to GI50 for Trypanocidal activity against bloodstream form of Trypanosoma brucei 427-221a. Conditions: read-out: RatioGI50. The class given is toxicity, cell-based. A digest of the protocol: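 Ratio of HL-60 GI50 to T. brucei GI50. Both from the resazurin assay in Baltz medium with 16.7% heat-inactivated bovine serum and 0.9% DMSO, 10-fold dilutions 100 μM to 100 nM, 24 h then 48 h with resazurin. GI50 by linear interpolation, three independent experiments.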

Data set [7] concerns Trypanosoma brucei. The data set is described as follows: Trypanocidal activity against bloodstream form of Trypanosoma brucei 427-221a assessed as increase in cell swelling activity at 100 uM measured every 10 min for 60 mins by light scattering method. The class given is functional, organism-based. The gist of the method:
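Light-scattering cell-volume assay. 1 × 10^7 bloodstream-form T. brucei 427-221a in 200 μL Baltz medium with 100 μM compound and 0.9% DMSO; controls with DMSO only. Absorbance at 490 nm read every 10 min for 60 min; falling absorbance indicates cell swelling. Rate constant k of the absorbance decrease derived. Means of three independent experiments.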

A short description of data set [8]: Lipophilicity, log P of the compound. The class given is physicochemical. Conditions: octanol/water.

Data on three compounds can be found in ChEMBL document CHEMBL5385902, “Synthesis of urea and thiourea derivatives of C20-epi-aminosalinomycin and their activity against Trypanosoma brucei” (Eur J Med Chem, 2023).

Values after ≈ are worked out from the molar mass of the structure shown. Active and inactive are the calls of the source. The calls are words filed in the database; no cut-off is given here.

What is called MIC is the lowest concentration found to suppress growth. The term GI50 denotes the concentration that inhibits growth by half. Broadly, the logP is the decadic logarithm of the partition coefficient of the neutral form, usually between octanol and water. A lower logP goes with a more hydrophilic compound. In the case of `CC[C@@H](C(=O)[C@@H](C)[C@@H](O)[C@H](C)[C@@H]1O[C@@H]([C@@H](CC)C(=O)O)CC[C@@H]1C)[C@H]1O[C@]2(C=C[C@@H](O)[C@]3(CC[C@@](C)([C@H]4CC[C@](O)(CC)[C@H](C)O4)O3)O2)[C@H](C)C[C@@H]1C` [SALINOMYCIN], in the data set on Trypanosoma brucei [1], the MIC was 1 µM (≈ 0.751 µg/mL). For the same compound, in the data set with Trypanosoma brucei [2], the GI50 amounted to 0.27 µM. For the same compound, the MCC at 24 h in data set [3] was found to be 100 µM. In addition, the GI50 at 72 h in data set [4] turned out to be 20 µM. For the same compound, the selectivity ratio in data set [5] stood at 100; in data set [6] it was 74.1. Further, the outcome with Trypanosoma brucei [7] was Active. Also, the logP in data set [8] was above 6.2.

In the case of `CCCCNC(=S)N[C@H]1C=C[C@]2(O[C@H]([C@@H](CC)C(=O)[C@@H](C)[C@@H](O)[C@H](C)[C@@H]3O[C@@H]([C@@H](CC)C(=O)O)CC[C@@H]3C)[C@@H](C)C[C@H]2C)O[C@@]12CC[C@@](C)([C@H]1CC[C@](O)(CC)[C@H](C)O1)O2`, the MIC with Trypanosoma brucei [1] amounted to 1 µM (≈ 0.865 µg/mL). The concentration for 50% growth inhibition (GI50) with Trypanosoma brucei [2] was determined as 0.18 µM. In addition, the MCC at 24 h in data set [3] is 10 µM. In addition, in data set [4], the GI50 at 72 h is 8.4 µM. The values for the selectivity ratio in data set [5] and in data set [6] were 10 and 46.7, respectively. Also, the outcome with Trypanosoma brucei [7] was Active.

Turning to `CC[C@@H](C(=O)[C@@H](C)[C@@H](O)[C@H](C)[C@@H]1O[C@@H]([C@@H](CC)C(=O)O)CC[C@@H]1C)[C@H]1O[C@]2(C=C[C@H](NC(=S)Nc3ccccc3)[C@]3(CC[C@@](C)([C@H]4CC[C@](O)(CC)[C@H](C)O4)O3)O2)[C@H](C)C[C@@H]1C`, the MIC with Trypanosoma brucei [1] was 1 µM (≈ 0.885 µg/mL). Besides, the GI50 in the data set on Trypanosoma brucei [2] came to 0.22 µM. The MCC at 24 h in data set [3] was 10 µM. Also, the GI50 at 72 h in data set [4] was determined as 8.9 µM. Further, the figures for the selectivity ratio in data set [5] and in data set [6] were 10 and 40.5, respectively. Besides, in the data set with Trypanosoma brucei [7], the result was Active.
